According to ChEMBL document CHEMBL2346608, “New annelated thieno[2,3-e][1,2,3]triazolo[1,5-a]pyrimidines, with potent anticancer activity, designed through VLAK protocol” (2013):

Legend:
Type in all cases: functional
OVCAR-5 = assay: Antiproliferative activity against human OVCAR5 cells after 48 hrs by sulforhodamine B assay; conditions: OVCAR-5, 48 h
In short: (§1)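 Cells grown in RPMI 1640 with 5% FBS and 2 mM L-glutamine, plated at 5000–40,000 cells/well and preincubated 24 h at 37 °C, 5% CO2. Five drug concentrations (10-fold or ½-log dilutions from DMSO stocks) applied for 48 h. TCA-fixed (final 10% adherent, 16% suspension), SRB-stained, A515 read. Growth versus time-zero and control wells gave GI50, TGI, LC50.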

HT-29 = assay: Antiproliferative activity against human HT-29 cells after 48 hrs by sulforhodamine B assay; conditions: HT-29, 48 h; in short: as §1
M14 = assay: Antiproliferative activity against human M14 cells after 48 hrs by sulforhodamine B assay; conditions: M14, 48 h; in short: as §1
[1] = Antiproliferative activity against human EKVX cells after 48 hrs by sulforhodamine B assay; in short: as §1
MCF7 = assay: Antiproliferative activity against human MCF7 cells after 48 hrs by sulforhodamine B assay; conditions: MCF7, 48 h; in short: as §1
KM12 = assay: Antiproliferative activity against human KM12 cells after 48 hrs by sulforhodamine B assay; conditions: KM12, 48 h; in short: as §1
OVCAR-3 = assay: Antiproliferative activity against human OVCAR3 cells after 48 hrs by sulforhodamine B assay; conditions: OVCAR-3, 48 h; in short: as §1
SN12C = assay: Antiproliferative activity against human SN12C cells after 48 hrs by sulforhodamine B assay; in short: as §1
OVCAR-4 = assay: Antiproliferative activity against human OVCAR4 cells after 48 hrs by sulforhodamine B assay; conditions: OVCAR-4, 48 h; in short: as §1
ACHN = assay: Antiproliferative activity against human ACHN cells after 48 hrs by sulforhodamine B assay; in short: as §1
TK-10 = assay: Antiproliferative activity against human TK10 cells after 48 hrs by sulforhodamine B assay; conditions: TK-10, 48 h
In short: (§2)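 Cells in RPMI 1640 with 5% FBS and 2 mM L-glutamine were seeded at 5000–40,000/well according to doubling time and preincubated 24 h at 37 °C in 5% CO2. Time-zero plates were TCA-fixed when drug was added. Five 10-fold or ½-log dilutions from DMSO stocks were added for 48 h. After SRB staining, A515 was read and GI50 derived from [(Ti−Tz)/(C−Tz)]×100 = 50.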

LOX IMVI = assay: Antiproliferative activity against human LOXIMVI cells after 48 hrs by sulforhodamine B assay; in short: as §1
SK-MEL-28 = assay: Antiproliferative activity against human SK-MEL-28 cells after 48 hrs by sulforhodamine B assay; conditions: SK-MEL-28, 48 h; in short: as §1
OVCAR-8 = assay: Antiproliferative activity against human OVCAR8 cells after 48 hrs by sulforhodamine B assay; conditions: OVCAR-8, 48 h; in short: as §1
SF-268 = assay: Antiproliferative activity against human SF268 cells after 48 hrs by sulforhodamine B assay; conditions: SF-268, 48 h; in short: as §1
DU-145 = assay: Antiproliferative activity against human DU145 cells after 48 hrs by sulforhodamine B assay; conditions: DU-145, 48 h; in short: as §1
HCT-15 = assay: Antiproliferative activity against human HCT15 cells after 48 hrs by sulforhodamine B assay; conditions: HCT-15, 48 h; in short: as §1
SF-539 = assay: Antiproliferative activity against human SF539 cells after 48 hrs by sulforhodamine B assay; conditions: SF-539, 48 h; in short: as §1
A549 = assay: Antiproliferative activity against human A549 cells after 48 hrs by sulforhodamine B assay; conditions: A549, 48 h; in short: as §1
[2] = Antiproliferative activity against human Hs 578T cells after 48 hrs by sulforhodamine B assay; in short: as §1
786-0 = assay: Antiproliferative activity against human 786-0 cells after 48 hrs by sulforhodamine B assay; conditions: 786-0, 48 h; in short: as §1
HOP-62 = assay: Antiproliferative activity against human HOP62 cells after 48 hrs by sulforhodamine B assay; conditions: HOP-62, 48 h; in short: as §1
MDA-MB-468 = assay: Antiproliferative activity against human MDA-MB-468 cells after 48 hrs by sulforhodamine B assay; conditions: MDA-MB-468, 48 h; in short: as §1
NCI-H226 = assay: Antiproliferative activity against human NCI-H226 cells after 48 hrs by sulforhodamine B assay; conditions: NCI-H226, 48 h; in short: as §1
MDA-MB-435 = assay: Antiproliferative activity against human MDA-MB-435 cells after 48 hrs by sulforhodamine B assay; conditions: MDA-MB-435, 48 h; in short: as §1
HL-60 = assay: Antiproliferative activity against human HL60 (TB) cells after 48 hrs by sulforhodamine B assay; conditions: HL-60, 48 h
In short: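 NCI 60-cell panel protocol: cells in RPMI 1640 with 5% FBS and 2 mM L-glutamine, plated 24 h at 37 °C/5% CO2 before dosing. Compounds dissolved in DMSO and tested at five concentrations (10-fold or ½ log serial dilutions) for 48 h. Suspension cells fixed with 80% TCA (final 16%), SRB stained, absorbance at 515 nm. GI50 derived from time-zero-corrected growth.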

U-251 = assay: Antiproliferative activity against human U251 cells after 48 hrs by sulforhodamine B assay; conditions: U-251, 48 h; in short: as §2
[3] = read-out: pLC50 (the source's name) (converted)

With O=C(CCCn1c(=O)c2sc3ncccc3c2n2nnc(-c3ccccc3)c12)NCCc1c[nH]cn1 as the molecule, how does the GI50 (OVCAR-5) read?
Its GI50 is 11.5 µM.

And the LC50 (OVCAR-5)?
The LC50 was 93.3 µM.

What about the TGI (OVCAR-5; read-out: pTGI (converted)) of the same molecule?
The TGI was 32.4 µM.

And the GI50 (HT-29)?
Its GI50 is 3.89 µM.

What about the LC50 (HT-29) of the same molecule?
The LC50 was greater than 100 µM.

And the TGI (HT-29; read-out: pTGI (converted))?
Its TGI is 55 µM.

What about the GI50 (M14) of the same molecule?
The GI50 was 3.47 µM.

What about the LC50 (M14) of the same molecule?
Its LC50 is 50.1 µM.

What about the TGI (M14; read-out: pTGI (converted)) of the same molecule?
The TGI was 19.5 µM.

And the GI50 [1]?
The GI50 was 15.1 µM.

And the LC50 [1]?
Its LC50 is greater than 100 µM.

What about the TGI ([1]; read-out: pTGI (converted)) of the same molecule?
The TGI was 44.7 µM.

And the GI50 (MCF7)?
Its GI50 is 17.8 µM.

And the LC50 (MCF7)?
The LC50 was greater than 100 µM.

And the TGI (MCF7; read-out: pTGI (converted))?
Its TGI is greater than 100 µM.

What about the GI50 (KM12) of the same molecule?
Its GI50 is 1.91 µM.

What about the LC50 (KM12) of the same molecule?
Its LC50 is 83.2 µM.

What about the TGI (KM12; read-out: pTGI (converted)) of the same molecule?
Its TGI is 24 µM.

What about the GI50 (OVCAR-3) of the same molecule?
Its GI50 is 11 µM.

What about the LC50 (OVCAR-3) of the same molecule?
Its LC50 is 50.1 µM.

And the TGI (OVCAR-3; read-out: pTGI (converted))?
The TGI was 23.4 µM.

And the GI50 (SN12C)?
The GI50 was 0.331 µM.

And the LC50 (SN12C)?
Its LC50 is 41.7 µM.

What about the TGI (SN12C; read-out: pTGI (converted)) of the same molecule?
Its TGI is 13.5 µM.

And the GI50 (OVCAR-4)?
The GI50 was 15.5 µM.

What about the LC50 (concentration killing 50% of cells) (OVCAR-4) of the same molecule?
The LC50 (concentration killing 50% of cells) was 67.6 µM.

And the TGI (OVCAR-4; read-out: pTGI (converted))?
The TGI was 32.4 µM.

And the GI50 (ACHN)?
Its GI50 is 15.5 µM.

What about the LC50 (50% lethal concentration) (ACHN) of the same molecule?
The LC50 (50% lethal concentration) was 63.1 µM.

What about the TGI (ACHN; read-out: pTGI (converted)) of the same molecule?
The TGI was 30.9 µM.

What about the GI50 (TK-10) of the same molecule?
Its GI50 is 13.5 µM.

What about the LC50 (TK-10) of the same molecule?
The LC50 was 57.5 µM.

What about the TGI (TK-10; read-out: pTGI (converted)) of the same molecule?
Its TGI is 28.2 µM.

What about the GI50 (LOX IMVI) of the same molecule?
The GI50 was 12.3 µM.

And the CC50 (LOX IMVI; [3])?
The CC50 was 57.5 µM.

What about the TGI (LOX IMVI; read-out: pTGI (converted)) of the same molecule?
Its TGI is 26.3 µM.

What about the GI50 (SK-MEL-28) of the same molecule?
The GI50 was 17 µM.

And the LC50 (SK-MEL-28)?
The LC50 was 72.4 µM.

And the TGI (SK-MEL-28; read-out: pTGI (converted))?
Its TGI is 34.7 µM.

And the GI50 (OVCAR-8)?
The GI50 was 0.0955 µM.

And the LC50 (OVCAR-8)?
Its LC50 is 67.6 µM.

And the TGI (OVCAR-8; read-out: pTGI (converted))?
The TGI was 17.4 µM.

And the GI50 (SF-268)?
The GI50 was 11.7 µM.

What about the LC50 (SF-268) of the same molecule?
Its LC50 is 72.4 µM.

What about the TGI (SF-268; read-out: pTGI (converted)) of the same molecule?
Its TGI is 28.8 µM.

What about the GI50 (DU-145) of the same molecule?
The GI50 was 2.75 µM.

And the LC50 (DU-145)?
Its LC50 is 61.7 µM.

And the TGI (DU-145; read-out: pTGI (converted))?
The TGI was 19.5 µM.

And the GI50 (HCT-15)?
Its GI50 is 5.75 µM.

And the LC50 (HCT-15)?
Its LC50 is greater than 100 µM.

And the TGI (HCT-15; read-out: pTGI (converted))?
The TGI was greater than 100 µM.

And the GI50 (SF-539)?
The GI50 was 0.316 µM.

And the LC50 (SF-539)?
The LC50 was 53.7 µM.

And the TGI (SF-539; read-out: pTGI (converted))?
Its TGI is 14.8 µM.

What about the GI50 (A549) of the same molecule?
Its GI50 is 8.71 µM.

And the LC50 (A549)?
Its LC50 is greater than 100 µM.

And the TGI (A549; read-out: pTGI (converted))?
The TGI was 34.7 µM.

What about the GI50 [2] of the same molecule?
Its GI50 is 11.2 µM.

And the LC50 [2]?
Its LC50 is 87.1 µM.

What about the TGI ([2]; read-out: pTGI (converted)) of the same molecule?
Its TGI is 31.6 µM.

What about the GI50 (786-0) of the same molecule?
The GI50 was 12.6 µM.

What about the CC50 (786-0; [3]) of the same molecule?
The CC50 was 52.5 µM.

What about the TGI (786-0; read-out: pTGI (converted)) of the same molecule?
The TGI was 25.7 µM.

And the GI50 (HOP-62)?
The GI50 was 16.6 µM.

And the LC50 (HOP-62)?
Its LC50 is 61.7 µM.

What about the TGI (HOP-62; read-out: pTGI (converted)) of the same molecule?
Its TGI is 31.6 µM.

What about the GI50 (MDA-MB-468) of the same molecule?
The GI50 was 8.13 µM.

What about the LC50 (MDA-MB-468) of the same molecule?
The LC50 was 79.4 µM.

What about the TGI (MDA-MB-468; read-out: pTGI (converted)) of the same molecule?
Its TGI is 27.5 µM.

What about the GI50 (NCI-H226) of the same molecule?
Its GI50 is 11.7 µM.

What about the LC50 (NCI-H226) of the same molecule?
Its LC50 is 74.1 µM.

And the TGI (NCI-H226; read-out: pTGI (converted))?
Its TGI is 29.5 µM.

What about the GI50 (MDA-MB-435) of the same molecule?
Its GI50 is 0.49 µM.

What about the LC50 (MDA-MB-435) of the same molecule?
Its LC50 is greater than 100 µM.

What about the TGI (MDA-MB-435; read-out: pTGI (converted)) of the same molecule?
Its TGI is 20.4 µM.

What about the GI50 (HL-60) of the same molecule?
The GI50 was 1.41 µM.

And the CC50 (HL-60; [3])?
Its CC50 is 50.1 µM.

What about the TGI (HL-60; read-out: pTGI (converted)) of the same molecule?
The TGI was 4.79 µM.

And the GI50 (U-251)?
Its GI50 is 1.29 µM.

And the LC50 (U-251)?
The LC50 was 45.7 µM.

And the TGI (U-251; read-out: pTGI (converted))?
Its TGI is 14.8 µM.
